# Measurements taken from ChEMBL document CHEMBL3243954 (J Med Chem, 1979).
# How the values were obtained:
# Mus musculus [1] = assay: Antimetrazol activity in iv dosed mouse assessed as inhibition of metrazol-induced tonic-extensor seizures administered 60 mins prior to metrazol challenge; assay type: functional; details: Mus musculus, iv; read-out: ED50
# How it was run: (§1)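 Mice dosed iv with the ester in aqueous solution containing under 10% chremofor. Metrazol 125 mg/kg sc was given 30 or 60 min after the ester. ED50 is the dose preventing tonic-extensor seizures in 50% of mice, derived by probit analysis.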
# Mus musculus [2] = organism: Mus musculus; assay: Ratio of ED50 for muscle relaxant activity in mouse to ED50 for antimetrazol activity in mouse measured after 30 mins
# Mus musculus [3] = assay: Muscle relaxant activity in iv dosed mouse after 30 mins by rotarod test; assay type: ADME, organism-based; details: in vivo, 0.5 h
# Mus musculus [4] = assay: Muscle relaxant activity in iv dosed mouse after 60 mins by rotarod test; assay type: ADME, organism-based; details: in vivo, 1 h
# [5] = Drug metabolism in mouse liver microsomes assessed as rate of esterase-mediated compound hydrolysis measured per mg of protein by pH stat based titrimetric analysis; assay type: ADME
# Mus musculus [6] = assay: Antimetrazol activity in iv dosed mouse assessed as inhibition of metrazol-induced tonic-extensor seizures administered 30 mins prior to metrazol challenge; assay type: functional; details: Mus musculus, iv; read-out: ED50; how it was run: as §1
# Mus musculus [7] = organism: Mus musculus; assay: Ratio of ED50 for muscle relaxant activity in mouse to ED50 for antimetrazol activity in mouse measured after 60 mins
# Brain [8] = assay: Drug uptake albino mouse brain at 5 mg equivalent of oxazepam/kg, iv after 120 mins measured per gm of tissue by thin-layer chromatography; assay type: ADME, organism-based; details: in vivo, 2 h
# Brain [9] = assay: Drug uptake albino mouse brain at 5 mg equivalent of oxazepam/kg, iv after 60 mins measured per gm of tissue by thin-layer chromatography; assay type: ADME, organism-based; details: in vivo, 1 h
# Brain [10] = assay: Drug uptake albino mouse brain at 5 mg equivalent of oxazepam/kg, iv after 10 mins measured per gm of tissue by thin-layer chromatography; assay type: ADME, organism-based; details: in vivo
# Brain [11] = assay: Drug uptake albino mouse brain at 5 mg equivalent of oxazepam/kg, iv after 20 mins measured per gm of tissue by thin-layer chromatography; assay type: ADME, organism-based; details: in vivo
# Brain [12] = assay: Drug uptake albino mouse brain at 5 mg equivalent of oxazepam/kg, iv after 3 mins measured per gm of tissue by thin-layer chromatography; assay type: ADME, organism-based; details: in vivo, 0.05 h
# Brain [13] = assay: Drug uptake albino mouse brain at 5 mg equivalent of oxazepam/kg, iv after 40 mins measured per gm of tissue by thin-layer chromatography; assay type: ADME, organism-based; details: in vivo
# Brain [14] = assay: Drug uptake albino mouse brain at 5 mg equivalent of oxazepam/kg, iv after 5 mins measured per gm of tissue by thin-layer chromatography; assay type: ADME, organism-based; details: in vivo
# Brain [15] = assay: Drug uptake albino mouse brain at 5 mg equivalent of oxazepam/kg, iv after 240 mins measured per gm of tissue by thin-layer chromatography; assay type: ADME, organism-based; details: in vivo, 4 h
# esterase = assay: Drug metabolism in mouse liver microsomes assessed as rate of esterase-mediated compound hydrolysis by pH stat based titrimetric analysis; assay type: ADME; details: liver microsomes
# Brain [16] = assay: Drug uptake albino mouse brain at 10 mg equivalent of oxazepam/kg, iv after 30 mins measured per gm of tissue by thin-layer chromatography; assay type: ADME, organism-based; details: in vivo, 0.5 h
# Brain [17] = assay: Drug uptake albino mouse brain at 10 mg equivalent of oxazepam/kg, iv after 2 mins measured per gm of tissue by thin-layer chromatography; assay type: ADME, organism-based; details: in vivo
# Brain [18] = assay: Drug uptake albino mouse brain at 10 mg equivalent of oxazepam/kg, iv after 10 mins measured per gm of tissue by thin-layer chromatography; assay type: ADME, organism-based; details: in vivo
# Brain [19] = assay: Drug uptake albino mouse brain at 10 mg equivalent of oxazepam/kg, iv after 20 mins measured per gm of tissue by thin-layer chromatography; assay type: ADME, organism-based; details: in vivo
# Brain [20] = assay: Drug uptake albino mouse brain at 10 mg equivalent of oxazepam/kg, iv after 240 mins measured per gm of tissue by thin-layer chromatography; assay type: ADME, organism-based; details: in vivo, 4 h
# Brain [21] = assay: Drug uptake albino mouse brain at 10 mg equivalent of oxazepam/kg, iv after 40 mins measured per gm of tissue by thin-layer chromatography; assay type: ADME, organism-based; details: in vivo
# Brain [22] = assay: Drug uptake albino mouse brain at 10 mg equivalent of oxazepam/kg, iv after 120 mins measured per gm of tissue by thin-layer chromatography; assay type: ADME, organism-based; details: in vivo, 2 h
# Brain [23] = assay: Drug uptake albino mouse brain at 10 mg equivalent of oxazepam/kg, iv after 5 mins measured per gm of tissue by thin-layer chromatography; assay type: ADME, organism-based; details: in vivo
# Brain [24] = assay: Drug uptake albino mouse brain at 10 mg equivalent of oxazepam/kg, iv after 60 mins measured per gm of tissue by thin-layer chromatography; assay type: ADME, organism-based; details: in vivo, 1 h
# Brain [25] = assay: Drug uptake albino mouse brain at 10 mg equivalent of oxazepam/kg, iv after 90 mins measured per gm of tissue by thin-layer chromatography; assay type: ADME, organism-based; details: in vivo, 1.5 h
# [26] = Retardation factor, Rm of the compound by thin-layer chromatography; assay type: physicochemical
# Brain [27] = assay: Drug uptake albino mouse brain at 10 mg equivalent of oxazepam/kg, iv after 3 mins measured per gm of tissue by thin-layer chromatography; assay type: ADME, organism-based; details: in vivo, 0.05 h
# Brain [28] = assay: Drug uptake albino mouse brain at 10 mg equivalent of oxazepam/kg, iv after 1 min measured per gm of tissue by thin-layer chromatography; assay type: ADME, organism-based; details: in vivo
# Liver [29] = assay: Drug metabolism in albino mouse liver assessed as total metabolite concentration at 5 mg equivalent of oxazepam/kg, iv after 1 min by thin layer chromatography; assay type: ADME, organism-based; details: in vivo
# How it was run: (§2)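 Liver was dried and its total radioactivity, the sum of metabolites, was measured on a carbon-tritium analyzer. Values are means of four mice (±SE).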
# Brain [30] = assay: Drug uptake albino mouse brain at 5 mg equivalent of oxazepam/kg, iv after 1 min measured per gm of tissue by thin-layer chromatography; assay type: ADME, organism-based; details: in vivo
# Liver [31] = assay: Drug metabolism in albino mouse liver assessed as total metabolite concentration at 5 mg equivalent of oxazepam/kg, iv after 5 mins by thin layer chromatography; assay type: ADME, organism-based; details: in vivo; how it was run: as §2
# Liver [32] = assay: Drug metabolism in albino mouse liver assessed as total metabolite concentration at 5 mg equivalent of oxazepam/kg, iv after 10 mins by thin layer chromatography; assay type: ADME, organism-based; details: in vivo; how it was run: as §2
# Liver [33] = assay: Drug metabolism in albino mouse liver assessed as total metabolite concentration at 5 mg equivalent of oxazepam/kg, iv after 3 mins by thin layer chromatography; assay type: ADME, organism-based; details: in vivo, 0.05 h; how it was run: as §2
smiles,measurement,setting,value
CCC(=O)OC1N=C(c2ccccc2)c2cc(Cl)ccc2NC1=O (stereo not drawn),ED50,Mus musculus [1],0.32 mg/kg
same,Ratio ED50,Mus musculus [2],34.2
same,ED50,Mus musculus [3],4.45 mg/kg
same,ED50,Mus musculus [4],4.4 mg/kg
same,Vmax,[5],139 nmol/min
same,ED50,Mus musculus [6],0.13 mg/kg
same,Ratio ED50,Mus musculus [7],13.8
"CC(Cc1ccccc1)C(=O)OC1N=C(c2ccccc2)c2cc(Cl)ccc2N[14C]1=O (single isomer, unassigned; (-))",Drug uptake,Brain [8],13.7 nmol
same,Drug uptake,Brain [9],14.8 nmol
same,Drug uptake,Brain [10],4.6 nmol
same,Drug uptake,Brain [11],6.7 nmol
same,Drug uptake,Brain [12],0.8 nmol
same,Drug uptake,Brain [13],11.8 nmol
same,Drug uptake,Brain [14],1.6 nmol
same,Drug uptake,Brain [15],12.2 nmol
O=C(CCc1ccccc1)OC1N=C(c2ccccc2)c2cc(Cl)ccc2NC1=O (stereo not drawn),ED50,Mus musculus [1],0.31 mg/kg
same,Ratio ED50,Mus musculus [2],5.8
same,ED50,Mus musculus [3],2.57 mg/kg
same,ED50,Mus musculus [4],3.56 mg/kg
same,Vmax,[5],7.9 nmol/min
same,ED50,Mus musculus [6],0.44 mg/kg
same,Km,esterase,9.7 µM
same,Ratio ED50,Mus musculus [7],11.5
CCCC(=O)OC1N=C(c2ccccc2)c2cc(Cl)ccc2NC1=O (stereo not drawn),ED50,Mus musculus [1],0.32 mg/kg
same,Ratio ED50,Mus musculus [2],9.1
same,ED50,Mus musculus [3],2.64 mg/kg
same,ED50,Mus musculus [4],3.28 mg/kg
same,Vmax,[5],88 nmol/min
same,ED50,Mus musculus [6],0.29 mg/kg
same,Ratio ED50,Mus musculus [7],10.3
CCC(CC)C(=O)OC1N=C(c2ccccc2)c2cc(Cl)ccc2N[14C]1=O (stereo not drawn),Drug uptake,Brain [16],12.1 nmol
same,Drug uptake,Brain [17],0.8 nmol
same,Drug uptake,Brain [18],4.8 nmol
same,Drug uptake,Brain [19],7.8 nmol
same,Drug uptake,Brain [20],13.5 nmol
same,Drug uptake,Brain [21],18 nmol
same,Drug uptake,Brain [22],20 nmol
same,Drug uptake,Brain [23],2 nmol
same,Drug uptake,Brain [24],23.1 nmol
same,Drug uptake,Brain [25],20.9 nmol
same,Rm,[26],0.46
CC(C)C(=O)OC1N=C(c2ccccc2)c2cc(Cl)ccc2NC1=O (stereo not drawn),ED50,Mus musculus [1],0.33 mg/kg
same,Ratio ED50,Mus musculus [2],4.8
same,ED50,Mus musculus [3],2.45 mg/kg
same,ED50,Mus musculus [4],2.67 mg/kg
same,Vmax,[5],131 nmol/min
same,ED50,Mus musculus [6],0.51 mg/kg
same,Ratio ED50,Mus musculus [7],8.1
CC(=O)OC1N=C(c2ccccc2)c2cc(Cl)ccc2NC1=O (stereo not drawn),ED50,Mus musculus [1],0.33 mg/kg
same,Ratio ED50,Mus musculus [2],2.6
same,ED50,Mus musculus [3],0.97 mg/kg
same,ED50,Mus musculus [4],1.2 mg/kg
same,Vmax,[5],323 nmol/min
same,ED50,Mus musculus [6],0.38 mg/kg
same,Ratio ED50,Mus musculus [7],3.6
CCC(CC)C(=O)OC1N=C(c2ccccc2)c2cc(Cl)ccc2NC1=O (stereo not drawn),ED50,Mus musculus [1],0.33 mg/kg
same,Ratio ED50,Mus musculus [2],10
same,ED50,Mus musculus [3],2.8 mg/kg
same,ED50,Mus musculus [4],3.42 mg/kg
same,Vmax,[5],1.4 nmol/min
same,ED50,Mus musculus [6],0.28 mg/kg
same,Ratio ED50,Mus musculus [7],10.4
CC(=O)OC1N=C(c2ccccc2)c2cc(Cl)ccc2N[14C]1=O (stereo not drawn),Drug uptake,Brain [16],40.3 nmol
same,Drug uptake,Brain [27],39.4 nmol
same,Drug uptake,Brain [18],59.5 nmol
same,Drug uptake,Brain [19],49.2 nmol
same,Drug uptake,Brain [20],11 nmol
same,Drug uptake,Brain [22],33 nmol
same,Drug uptake,Brain [23],47.5 nmol
same,Drug uptake,Brain [24],46.6 nmol
same,Drug uptake,Brain [28],29.9 nmol
same,Rm,[26],-0.15
O=C(CCCc1ccccc1)OC1N=C(c2ccccc2)c2cc(Cl)ccc2NC1=O (stereo not drawn),Vmax,[5],1.5 nmol/min
same,Km,esterase,9.5 µM
O=C(CCc1ccccc1)OC1N=C(c2ccccc2)c2cc(Cl)ccc2N[14C]1=O (stereo not drawn),Drug uptake,Brain [8],12.2 nmol
same,Drug uptake,Brain [9],13.6 nmol
same,Drug metabolism,Liver [29],40.7 nmol/g
same,Drug uptake,Brain [10],2.2 nmol
same,Drug uptake,Brain [11],7.1 nmol
same,Drug uptake,Brain [30],0.5 nmol
same,Drug uptake,Brain [12],0.8 nmol
same,Drug uptake,Brain [13],12.1 nmol
same,Drug metabolism,Liver [31],34.7 nmol/g
same,Drug metabolism,Liver [32],32.6 nmol/g
same,Drug metabolism,Liver [33],45.6 nmol/g
same,Drug uptake,Brain [14],1.4 nmol
same,Drug uptake,Brain [15],6.6 nmol
same,Rm,[26],0.5
